{
  "source": "ChEMBL document CHEMBL1146519",
  "about": "“Acaricidal activity of tonka bean extracts. Synthesis and structure-activity relationships of bioactive derivatives” (J Nat Prod, 2003)",
  "system": "Dermatophagoides pteronyssinus",
  "assay": "Pesticidal activity against Dermatophagoides pteronyssinus after 24 hrs",
  "type": "functional, organism-based",
  "in_short": "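D. pteronyssinus reared on 90% yeast powder/10% beard shavings at 25 °C, 75% RH, dark. Compounds in absolute EtOH dried 24 h on 2 cm2 well bottoms; rims glued. 100 mites per well, 24 h at 25 °C, 75% RH, dark. Dead = no movement when prodded. Abbott-corrected mortality; EC50 by linear regression. Seven 2-fold dilutions, 0.01–0.640 g/m2, triplicate, repeated after one week.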",
  "data": [
    {"compound": "O=C(OCc1ccccc1)c1cc2ccccc2oc1=O", "values": [
      {"measurement": "EC50", "value": 0.28, "unit": "g/m2"}
    ]},
    {"compound": "Cc1ccc2oc(=O)ccc2c1", "values": [
      {"measurement": "EC50", "value": 0.04, "unit": "g/m2"}
    ]},
    {"compound": "O=C(OCc1ccccc1)c1cccc(O)c1", "values": [
      {"measurement": "EC50", "value": 0.495, "unit": "g/m2"}
    ]},
    {"compound": "O=C(OCc1ccccc1)c1ccc(O)cc1", "values": [
      {"measurement": "EC50", "value": 0.495, "unit": "g/m2"}
    ]},
    {"compound": "O=Cc1cc(C(=O)OCc2ccccc2)ccc1O", "values": [
      {"measurement": "EC50", "value": 0.242, "unit": "g/m2"}
    ]},
    {"compound": "O=C(OCc1ccccc1)c1cc(=O)c2ccccc2o1", "values": [
      {"measurement": "EC50", "value": 0.495, "unit": "g/m2"}
    ]},
    {"compound": "O=C(OCc1ccccc1)c1ccc2oc(=O)ccc2c1", "values": [
      {"measurement": "EC50", "value": 0.495, "unit": "g/m2"}
    ]},
    {"compound": "O=C(OCc1ccccc1)c1cccc2oc(=O)ccc12", "values": [
      {"measurement": "EC50", "value": 0.495, "unit": "g/m2"}
    ]},
    {"compound": "O=c1cc(O)c2ccccc2o1", "note": "[4-HYDROXYCOUMARINS]", "values": [
      {"measurement": "EC50", "value": "> 1.5", "unit": "g/m2"}
    ]},
    {"compound": "O=C(OCc1ccccc1)c1ccccc1", "note": "[BENZYL BENZOATE]", "values": [
      {"measurement": "EC50", "value": 0.025, "unit": "g/m2"}
    ]},
    {"compound": "O=C(/C=C/c1ccccc1)OCc1ccccc1", "note": "[BENZYL CINNAMATE]", "values": [
      {"measurement": "EC50", "value": 0.18, "unit": "g/m2"}
    ]},
    {"compound": "O=C(OCc1ccccc1)c1ccc(=O)oc1", "note": "[BENZYL COUMALATE]", "values": [
      {"measurement": "EC50", "value": 0.495, "unit": "g/m2"}
    ]},
    {"compound": "O=C(OCc1ccccc1)c1ccccc1O", "note": "[BENZYL SALICYLATE]", "values": [
      {"measurement": "EC50", "value": 0.025, "unit": "g/m2"}
    ]},
    {"compound": "Oc1ccccc1CCCc1ccccc1", "note": "[CHALCANE]", "values": [
      {"measurement": "EC50", "value": 0.31, "unit": "g/m2"}
    ]},
    {"compound": "O=C1CCOc2ccccc21", "note": "[CHROMANONE]", "values": [
      {"measurement": "EC50", "value": 0.07, "unit": "g/m2"}
    ]},
    {"compound": "O=c1ccoc2ccccc12", "note": "[CHROMONE]", "values": [
      {"measurement": "EC50", "value": 0.037, "unit": "g/m2"}
    ]},
    {"compound": "O=c1ccc2ccccc2o1", "note": "[COUMARIN]", "values": [
      {"measurement": "EC50", "value": 0.032, "unit": "g/m2"}
    ]},
    {"compound": "c1ccc(C2CCc3ccccc3O2)cc1", "note": "(stereo unspecified) [FLAVANE]", "values": [
      {"measurement": "EC50", "value": 0.15, "unit": "g/m2"}
    ]},
    {"compound": "O=C1CC(c2ccccc2)Oc2ccccc21", "note": "(stereo unspecified) [FLAVANONE]", "values": [
      {"measurement": "EC50", "value": 0.09, "unit": "g/m2"}
    ]},
    {"compound": "O=c1cc(-c2ccccc2)oc2ccccc12", "note": "[FLAVONE]", "values": [
      {"measurement": "EC50", "value": 0.5, "unit": "g/m2"}
    ]},
    {"compound": "O=c1ccc2ccc(O)cc2o1", "note": "[UMBELLIFERONE]", "values": [
      {"measurement": "EC50", "value": "> 1.5", "unit": "g/m2"}
    ]}
  ]
}
